In paper PMC7458062 (ACS Infectious Diseases, 2020):

What was measured:
[1] = tested on: P. aeruginosa 18SH strain, blaPDC; assay type: cell-based; details: Pseudomonas aeruginosa, read-out: MIC of CAZ, P. aer. 18SH blaPDC
Outline: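 CLSI broth microdilution in Mueller-Hinton broth, with inoculum at 6 × 10^4 cfu/mL final. Ceftazidime was tested from 128 to 0.06 μg/mL, with test compound held constant at 4 μg/mL. Plates were incubated overnight at 37 °C and MICs were recorded the next day.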

E. coli DH10B blaCTX-M-9 = assay type: cell-based; details: Escherichia coli, read-out: MIC of FEP, E. coli, DH10B blaCTX-M-9

MIC [1] [µg/mL] | SMILES | MIC (E. coli DH10B blaCTX-M-9) [µg/mL]
64 | CC(C)(O/N=C(\C(=O)N[C@@H]1C(=O)N2C(C(=O)[O-])=C(C[n+]3ccccc3)CS[C@H]12)c1csc(N)n1)C(=O)O [CAZ, ceftazidime] | 
 | CO/N=C(\C(=O)N[C@@H]1C(=O)N2C(C(=O)[O-])=C(C[N+]3(C)CCCC3)CS[C@H]12)c1csc(N)n1 [FEP, cefepime] | 8
